# ChEMBL document CHEMBL4312015, “Design, synthesis and 3D-QSAR analysis of novel thiopyranopyrimidine derivatives as potential antitumor agents inhibiting A549 and Hela cancer cells” (Eur J Med Chem, 2020)
# pIC50: −log10 of the molar value. Active and inactive are the calls of the source. No cut-off for these calls is given here.
# Key:
# A549 [1] = assay: Induction of apoptosis in human A549 cells assessed as late apoptotic cells at 0.057 uM after 24 hrs by AnnexinV-FITC/propidium iodide staining based FACSCalibur flow cytometry analysis (reference value: 1.74 %); format: functional
# NCI-H1975 [2] = assay: Antiproliferative activity human NCI-H1975 cells harboring EGFR T790M/L858R double mutant assessed as inhibition of cell growth at 10 uM after 72 hrs by MTT assay relative to control; format: functional; details: NCI-H1975, 72 h
# Method in brief: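 H1975 cells exposed to compound at a single 10 uM concentration. Growth inhibition rate read by MTT after 72 h in 96-well plates, with AZD9291 as positive control. Values are an average of two separate determinations.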
# A549 [3] = assay: Induction of apoptosis in human A549 cells assessed as viable cells at 0.057 uM after 24 hrs by AnnexinV-FITC/propidium iodide staining based FACSCalibur flow cytometry analysis (reference value: 94.42 %); format: functional; details: A549, 24 h, read-out: Activity
# Homo sapiens = species: Homo sapiens; assay: Selectivity ratio of IC50 for wildtype EGFR (unknown origin) to IC50 for EGFR T790M/L858R double mutant (unknown origin) by mobility shift assay based ELISA
# A549 [4] = assay: Cell cycle arrest in human A549 cells assessed as accumulation at G2/M phase at 0.057 uM after 24 hrs by propidium iodide staining based FACSCalibur flow cytometry analysis (reference value: 3.45 %); format: functional
# Method in brief: (§1)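 A549 cells seeded in 6-well plates for 24 h, then treated for 24 h; vehicle was 0.1% DMSO. Cells were harvested as single-cell suspensions, fixed in 70% ice-cold ethanol for 12 h, and stained with propidium iodide. DNA content was measured by flow cytometry. AZD9291 at 0.462 uM was included as reference.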
# A549 [5] = assay: Cell cycle arrest in human A549 cells assessed as accumulation at G0/G1 phase at 0.057 uM after 24 hrs by propidium iodide staining based FACSCalibur flow cytometry analysis (reference value: 74.31 %); format: functional; method in brief: as §1
# [6] = target: Epidermal growth factor receptor (Homo sapiens, UniProt P00533, L858R/T790M); assay: Inhibition of EGFR T790M/L858R double mutant (unknown origin) using biotin as substrate in presence of ATP by mobility shift assay based ELISA
# A549 [7] = assay: Induction of apoptosis in human A549 cells assessed as necrotic cells at 0.057 uM after 24 hrs by AnnexinV-FITC/propidium iodide staining based FACSCalibur flow cytometry analysis (reference value: 0.33 %); format: functional
# HeLa [8] = assay: Inhibition of EFGR protein expression in human HeLa cells after 24 hrs by Western blot analysis; format: functional, cell-based
# Method in brief: (§2)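 HeLa cells treated for 24 h with graded compound concentrations, with AZD9291 as positive control. Whole-cell lysates were made in RIPA buffer and protein measured by BCA. Equal protein was run on 10% SDS-PAGE, transferred to PVDF on ice, and probed for EGFR, p-EGFR and GAPDH.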
# A549 [9] = assay: Cell cycle arrest in human A549 cells assessed as accumulation at S phase at 0.057 uM after 24 hrs by propidium iodide staining based FACSCalibur flow cytometry analysis (reference value: 22.24 %); format: functional; method in brief: as §1
# [10] = target: T1, Epidermal growth factor receptor (Homo sapiens, UniProt P00533); assay: Inhibition of EFGR phosphorylation in human HeLa cells at 0.1 to 10 uM after 24 hrs by Western blot analysis; format: cell-based; method in brief: as §2
# NCI-H1975 [11] = assay: Antiproliferative activity against human NCI-H1975 cells harboring EGFR T790M/L858R double mutant assessed as inhibition of cell growth after 72 hrs by MTT assay; format: functional, cell-based; details: NCI-H1975, 72 h
# Method in brief: (§3)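 Cell lines from the Chinese Academy of Sciences cell collection, grown in 96-well plates with a range of compound concentrations for 72 h. Viability read by MTT, with AZD9291 as positive control. IC50 values are averages of three determinations per the methods section; table footnotes state an average of two separate determinations.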
# A549 [12] = assay: Induction of apoptosis in human A549 cells assessed as early apoptotic cells at 0.057 uM after 24 hrs by AnnexinV-FITC/propidium iodide staining based FACSCalibur flow cytometry analysis (reference value: 3.51 %); format: functional
# A549 [13] = assay: Antiproliferative activity against human A549 cells assessed as inhibition of cell growth after 72 hrs by MTT assay; format: functional, cell-based; details: A549, 72 h; method in brief: as §3
# [14] = target: T1, Epidermal growth factor receptor; assay: Inhibition of wildtype EGFR (unknown origin) using biotin as substrate in presence of ATP by mobility shift assay based ELISA
# HeLa [15] = assay: Antiproliferative activity against human HeLa cells assessed as inhibition of cell growth after 72 hrs by MTT assay; format: functional, cell-based; details: for pIC50: read-out: IC50; for IC50: read-out: pIC50 (converted); method in brief: as §3
# A549 [16] = assay: Cell cycle arrest in human A549 cells assessed as accumulation at G0/G1 phase at 0.716 uM after 24 hrs by propidium iodide staining based FACSCalibur flow cytometry analysis (reference value: 74.31 %); format: functional; method in brief: as §1
# A549 [17] = assay: Induction of apoptosis in human A549 cells assessed as viable cells at 0.716 uM after 24 hrs by AnnexinV-FITC/propidium iodide staining based FACSCalibur flow cytometry analysis (reference value: 94.42 %); format: functional; details: A549, 24 h, read-out: Activity
# A549 [18] = assay: Cell cycle arrest in human A549 cells assessed as accumulation at G2/M phase at 0.716 uM after 24 hrs by propidium iodide staining based FACSCalibur flow cytometry analysis (reference value: 3.45 %); format: functional; method in brief: as §1
# A549 [19] = assay: Cell cycle arrest in human A549 cells assessed as accumulation at S phase at 0.716 uM after 24 hrs by propidium iodide staining based FACSCalibur flow cytometry analysis (reference value: 22.24 %); format: functional; method in brief: as §1
# A549 [20] = assay: Induction of apoptosis in human A549 cells assessed as necrotic cells at 0.716 uM after 24 hrs by AnnexinV-FITC/propidium iodide staining based FACSCalibur flow cytometry analysis (reference value: 0.33 %); format: functional
# A549 [21] = assay: Induction of apoptosis in human A549 cells assessed as early apoptotic cells at 0.716 uM after 24 hrs by AnnexinV-FITC/propidium iodide staining based FACSCalibur flow cytometry analysis (reference value: 3.51 %); format: functional
# A549 [22] = assay: Induction of apoptosis in human A549 cells assessed as late apoptotic cells at 0.716 uM after 24 hrs by AnnexinV-FITC/propidium iodide staining based FACSCalibur flow cytometry analysis (reference value: 1.74 %); format: functional
# T1 sequence (P00533 whole entry): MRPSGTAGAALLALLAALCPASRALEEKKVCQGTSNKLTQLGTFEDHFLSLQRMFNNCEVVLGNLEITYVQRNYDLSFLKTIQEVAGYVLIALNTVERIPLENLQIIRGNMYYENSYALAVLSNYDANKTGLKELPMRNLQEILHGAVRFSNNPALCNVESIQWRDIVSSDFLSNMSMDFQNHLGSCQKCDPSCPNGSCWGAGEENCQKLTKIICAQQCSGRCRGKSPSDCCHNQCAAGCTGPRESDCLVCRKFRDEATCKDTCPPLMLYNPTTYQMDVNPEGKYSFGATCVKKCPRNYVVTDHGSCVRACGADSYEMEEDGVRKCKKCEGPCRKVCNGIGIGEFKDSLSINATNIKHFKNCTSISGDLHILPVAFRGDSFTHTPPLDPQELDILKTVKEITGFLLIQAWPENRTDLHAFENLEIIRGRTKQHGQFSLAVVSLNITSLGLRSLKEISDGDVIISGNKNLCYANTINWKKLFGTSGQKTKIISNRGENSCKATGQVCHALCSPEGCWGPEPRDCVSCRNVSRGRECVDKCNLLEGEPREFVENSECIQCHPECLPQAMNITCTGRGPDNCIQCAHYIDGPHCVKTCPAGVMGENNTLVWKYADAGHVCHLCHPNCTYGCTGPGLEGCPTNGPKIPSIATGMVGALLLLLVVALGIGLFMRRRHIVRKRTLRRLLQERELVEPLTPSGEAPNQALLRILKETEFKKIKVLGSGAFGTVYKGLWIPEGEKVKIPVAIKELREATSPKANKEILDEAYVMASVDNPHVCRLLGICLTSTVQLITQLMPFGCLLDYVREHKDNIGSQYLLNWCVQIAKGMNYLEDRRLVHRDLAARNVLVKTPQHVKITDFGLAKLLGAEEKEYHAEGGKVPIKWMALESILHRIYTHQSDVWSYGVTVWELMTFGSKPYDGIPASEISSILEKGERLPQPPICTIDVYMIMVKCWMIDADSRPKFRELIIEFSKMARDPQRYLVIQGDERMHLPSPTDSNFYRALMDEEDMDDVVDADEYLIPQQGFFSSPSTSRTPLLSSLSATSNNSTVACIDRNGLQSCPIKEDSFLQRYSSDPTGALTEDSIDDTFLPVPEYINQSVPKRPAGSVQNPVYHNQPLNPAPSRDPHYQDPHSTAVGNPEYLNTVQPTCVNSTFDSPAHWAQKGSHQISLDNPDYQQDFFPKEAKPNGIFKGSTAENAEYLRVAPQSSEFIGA
# Chain of Epidermal growth factor receptor (Homo sapiens, UniProt P00533, L858R/T790M) (P00533 25-1210 T790M/L858R limits assumed): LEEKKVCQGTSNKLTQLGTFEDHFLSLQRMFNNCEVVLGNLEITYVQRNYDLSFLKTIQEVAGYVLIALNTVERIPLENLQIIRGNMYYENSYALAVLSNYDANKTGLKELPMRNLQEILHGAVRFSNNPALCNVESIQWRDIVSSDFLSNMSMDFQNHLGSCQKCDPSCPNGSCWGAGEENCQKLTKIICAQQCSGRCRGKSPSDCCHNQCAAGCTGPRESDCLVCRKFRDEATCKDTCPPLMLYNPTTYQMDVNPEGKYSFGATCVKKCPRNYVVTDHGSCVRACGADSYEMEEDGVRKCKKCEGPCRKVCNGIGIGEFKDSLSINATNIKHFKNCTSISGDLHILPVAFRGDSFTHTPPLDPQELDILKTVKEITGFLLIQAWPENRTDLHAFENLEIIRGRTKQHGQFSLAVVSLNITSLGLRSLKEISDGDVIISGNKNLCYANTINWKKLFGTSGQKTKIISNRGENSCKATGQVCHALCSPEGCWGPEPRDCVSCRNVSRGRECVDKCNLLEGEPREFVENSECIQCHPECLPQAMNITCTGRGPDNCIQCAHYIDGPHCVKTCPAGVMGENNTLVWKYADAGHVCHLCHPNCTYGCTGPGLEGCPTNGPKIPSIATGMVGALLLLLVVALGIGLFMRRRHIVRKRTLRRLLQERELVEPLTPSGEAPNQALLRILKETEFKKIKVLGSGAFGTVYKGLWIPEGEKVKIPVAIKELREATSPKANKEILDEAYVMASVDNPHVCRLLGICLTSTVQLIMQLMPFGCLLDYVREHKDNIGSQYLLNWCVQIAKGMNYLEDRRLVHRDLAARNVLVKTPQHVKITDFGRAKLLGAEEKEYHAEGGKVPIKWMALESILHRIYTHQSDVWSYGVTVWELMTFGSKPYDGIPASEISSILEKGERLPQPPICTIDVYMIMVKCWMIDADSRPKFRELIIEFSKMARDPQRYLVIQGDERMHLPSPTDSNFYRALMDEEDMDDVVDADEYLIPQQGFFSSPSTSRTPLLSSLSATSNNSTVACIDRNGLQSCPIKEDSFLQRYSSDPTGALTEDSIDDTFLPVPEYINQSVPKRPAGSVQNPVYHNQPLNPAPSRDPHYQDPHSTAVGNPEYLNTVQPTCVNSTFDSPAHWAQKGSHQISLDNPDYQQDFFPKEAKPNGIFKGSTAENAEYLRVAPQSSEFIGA
Ratio IC50 (Homo sapiens),pIC50 [6],pIC50 (NCI-H1975 [11]),pIC50 (A549 [13]),pIC50 [14],pIC50 (HeLa [15]),IC50 (HeLa [15]),SMILES,inhibition at 10 µM (NCI-H1975 [2]),other results
> 125,7.80,6.04,7.24,< 5.70,6.98,104 nM,CCC/C=C\C(=O)Nc1cc(Nc2nc3c(c(-c4cn(C)c5ccccc45)n2)CS(=O)(=O)CC3)c(OC)cc1N(C)CCN(C)C,99.5%,Activity (A549 [1]): 5.92%; viability at 0.057 µM (A549 [3]): 88.1%; Activity (A549 [4]): 10.63%; Activity (A549 [5]): 69.17%; Activity (A549 [7]): 0.08%; inhibition (HeLa [8]): Dose-dependent effect; Activity (A549 [9]): 20.2%; inhibition [10]: inactive; Activity (A549 [12]): 5.87%
18.4,7.51,5.38,6.15,6.24,6.00,1000 nM,C=C(Cl)C(=O)Nc1cc(Nc2nc3c(c(-c4cn(C)c5ccccc45)n2)CSCC3)c(OC)cc1N(C)CCN(C)C,99.6%,Activity (A549 [16]): 60.51%; viability at 0.716 µM (A549 [17]): 85.9%; Activity (A549 [18]): 12.35%; Activity (A549 [19]): 27.14%; Activity (A549 [20]): 0.6%; Activity (A549 [21]): 7.56%; Activity (A549 [22]): 5.99%
